Data taken from ChEMBL document CHEMBL5120843, “Structure and Antimicrobial Activity of Rare Lactone Lipids from the Sooty Mold (Scorias spongiosa)” (J Nat Prod, 2022).
Values after ≈ are worked out from the molar mass of the structure shown.

How the values were obtained:
[1] = system: Cryptococcus neoformans; assay: Antifungal activity against Cryptococcus neoformans ATCC 90113 incubated for 70 to 74 hrs by CLSI protocol based assay; type: functional, organism-based
[2] = system: Cryptococcus neoformans; assay: Antifungal activity against Cryptococcus neoformans ATCC 90113 assessed as minimum inhibitory concentration incubated for 70 to 74 hrs by CLSI protocol based assay; type: functional; details: time 70-74 hrs
Method in brief: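 Cryptococcus neoformans in Sabouraud dextrose broth at final 1.5 × 10^3, serially diluted samples in duplicate, final concentration 1/100th of stock. Read at 530 nm before and after 35 °C for 70–74 h. MIC is the lowest test concentration with no detectable growth.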

[3] = system: Cryptococcus neoformans; assay: Synergistic antifungal activity against Cryptococcus neoformans H99 assessed as […] at 2 ug/ml incubated for 72 hrs by CLSI protocol based checkerboard assay; type: functional; details: dose 2 µg/ml
Method in brief: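 Checkerboard per CLSI. Overnight C. neoformans H99 culture diluted in RPMI 1640 with MOPS, pH 7.0, to final 1.0 × 10^4 CFU/mL. […] Single-agent, solvent and media controls included. OD 490 nm read before and after 30 °C for 72 h, normalized to solvent control. FIC ≤ 0.5 scored as synergy.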

[4] = system: Staphylococcus aureus; assay: Antibacterial activity against Staphylococcus aureus ATCC 29213 incubated for 16 to 20 hrs by CLSI protocol based assay; type: functional, organism-based
[5] = system: Staphylococcus aureus; assay: Antibacterial activity against Staphylococcus aureus ATCC 29213 assessed as minimum bactericidal concentration incubated for 16 to 20 hrs by CLSI protocol based assay; type: functional; details: time 16-20 hrs
[6] = system: Staphylococcus aureus; assay: Antibacterial activity against methicillin-resistant Staphylococcus aureus ATCC 33591 assessed as minimum inhibitory concentration incubated for 16 to 20 hrs by CLSI protocol based assay; type: functional; details: time 16-20 hrs
[7] = system: Pichia kudriavzevii; assay: Antifungal activity against Candida krusei ATCC 6258 incubated for 46 to 50 hrs by CLSI protocol based assay; type: functional, organism-based
[8] = system: Cryptococcus neoformans; assay: Antifungal activity against Cryptococcus neoformans ATCC 90113 assessed as minimum fungicidal concentration incubated for 70 to 74 hrs by CLSI protocol based assay; type: functional; details: time 70-74 hrs
Method in brief: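 From clear wells of the Cryptococcus broth assay (Sabouraud dextrose, 35 °C, 70–74 h), 5 μL transferred to fresh medium and reincubated under the same conditions. MFC is the lowest concentration that kills the organism.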

[9] = system: Cryptococcus neoformans; assay: Synergistic antifungal activity against Cryptococcus neoformans H99 assessed as fold increase in amphotericin fungicidal activity at 2 ug/ml incubated for 48 hrs by CLSI protocol based yeast peptone dextrose agar plate method; type: functional; details: dose 2 µg/ml
Method in brief: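 Fungicidal read-out from the H99 checkerboard (RPMI/MOPS pH 7.0, 1.0 × 10^4 CFU/mL, 30 °C, 72 h). Plate shaken, then 2 μL from each well spotted on YPD agar and incubated at 30 °C for 48 h.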

[10] = system: Staphylococcus aureus; assay: Antibacterial activity against methicillin-resistant Staphylococcus aureus ATCC 33591 assessed as minimum bactericidal concentration incubated for 16 to 20 hrs by CLSI protocol based assay; type: functional; details: time 16-20 hrs
[11] = system: Staphylococcus aureus; assay: Antibacterial activity against methicillin-resistant Staphylococcus aureus ATCC 33591 incubated for 16 to 20 hrs by CLSI protocol based assay; type: functional, organism-based
[12] = system: Staphylococcus aureus; assay: Antibacterial activity against Staphylococcus aureus ATCC 29213 assessed as minimum inhibitory concentration incubated for 16 to 20 hrs by CLSI protocol based assay; type: functional; details: time 16-20 hrs
[13] = system: Candida albicans; assay: Antifungal activity against Candida albicans ATCC 90028 incubated for 46 to 50 hrs by CLSI protocol based assay; type: functional, organism-based
[14] = system: Nakaseomyces glabratus; assay: Antifungal activity against Candida glabrata ATCC 90030 incubated for 46 to 50 hrs by CLSI protocol based assay; type: functional, organism-based
[15] = system: Cryptococcus neoformans; assay: Synergistic antifungal activity against Cryptococcus neoformans H99 assessed as fractional inhibitory concentration incubated for 72 hrs by CLSI protocol based checkerboard assay; type: functional
Method in brief: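 Checkerboard in RPMI 1640 buffered with MOPS pH 7.0. Final inoculum 1.0 × 10^4 CFU/mL from an overnight H99 culture. […] OD490 read before and after 72 h at 30 °C, normalized to solvent control. FIC ≤0.5 taken as synergy.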

[16] = system: Nakaseomyces glabratus; assay: Antifungal activity against Candida glabrata ATCC 90030 assessed as minimum fungicidal concentration incubated for 46 to 50 hrs by CLSI protocol based assay; type: functional; details: time 46-50 hrs
Method in brief: (§1)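 After the Candida broth microdilution (RPMI/MOPS pH 6.0, 35 °C, 46–50 h), 5 μL from each clear well moved to fresh medium and incubated again under the same conditions. MFC defined as the lowest test concentration that kills the organism.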

[17] = system: Nakaseomyces glabratus; assay: Antifungal activity against Candida glabrata ATCC 90030 assessed as minimum inhibitory concentration incubated for 46 to 50 hrs by CLSI protocol based assay; type: functional; details: time 46-50 hrs
Method in brief: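 Candida strains in RPMI 1640/0.2% dextrose/0.03% glutamine/MOPS, pH 6.0. Inoculum 1.5 × 10^3, samples serially diluted from DMSO stocks, duplicate wells, final concentration 1/100th of stock. Read at 530 nm before and after 35 °C for 46–50 h. MIC taken as lowest test concentration with no detectable growth.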

[18] = system: Pichia kudriavzevii; assay: Antifungal activity against Candida krusei ATCC 6258 assessed as minimum inhibitory concentration incubated for 46 to 50 hrs by CLSI protocol based assay; type: functional; details: time 46-50 hrs
Method in brief: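 Inoculum 1.5 × 10^3, samples serially diluted from DMSO stocks, duplicate wells, final concentration 1/100th of stock. Read at 530 nm before and after 35 °C for 46–50 h. MIC taken as lowest test concentration with no detectable growth.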

[19] = system: Pichia kudriavzevii; assay: Antifungal activity against Candida krusei ATCC 6258 assessed as minimum fungicidal concentration incubated for 46 to 50 hrs by CLSI protocol based assay; type: functional; details: time 46-50 hrs; method in brief: as §1

| Compound | IC50 [1] [µg/mL] | MIC [2] [µg/mL] | fold change (FC) [3] | IC50 [4] [µg/mL] | MBC [5] [µg/mL] | MIC [6] [µg/mL] | IC50 [7] [µg/mL] | MFC [8] [µg/mL] | fold change (FC) [9] | MBC [10] [µg/mL] | IC50 [11] [µg/mL] | MIC [12] [µg/mL] | IC50 [13] [µg/mL] | IC50 [14] [µg/mL] | FIC [15] | MFC [16] [µg/mL] | MIC [17] [µg/mL] | MIC [18] [µg/mL] | MFC [19] [µg/mL] |
| --- | --- | --- | --- | --- | --- | --- | --- | --- | --- | --- | --- | --- | --- | --- | --- | --- | --- | --- | --- |
| CCCCCCCCCCCC[C@]1(C)C=C/C(=C2/C(=O)O[C@@H](CC(=O)OC)C2=O)O1 | 0.63 (≈ 1.5 µM) | 1.25 (≈ 2.97 µM) | 16 | 1.08 (≈ 2.57 µM) | 10 (≈ 23.8 µM) | 1.25 (≈ 2.97 µM) | 20 (≈ 47.6 µM) | 1.25 (≈ 2.97 µM) | 8 | 5 (≈ 11.9 µM) | 0.71 (≈ 1.69 µM) | 2.5 (≈ 5.94 µM) | – | – | – | – | – | – | – |
| C[C@@H]1[C@H](O)[C@@H](C)/C=C/C=C/C=C/C=C/C=C/C=C/C=C/[C@H](O[C@@H]2O[C@H](C)[C@@H](O)[C@H](N)[C@@H]2O)C[C@@H]2O[C@](O)(C[C@@H](O)C[C@@H](O)[C@H](O)CC[C@@H](O)C[C@@H](O)CC(=O)O[C@H]1C)C[C@H](O)[C@H]2C(=O)O [AMPHOTERICIN B] | 0.35 (≈ 0.379 µM) | 0.63 (≈ 0.682 µM) | – | – | – | – | 0.74 (≈ 0.801 µM) | 0.63 (≈ 0.682 µM) | – | – | – | – | 0.14 (≈ 0.152 µM) | 0.21 (≈ 0.227 µM) | 0.3 | 0.63 (≈ 0.682 µM) | 0.63 (≈ 0.682 µM) | – | – |
| CCCCCCCCCCCC[C@]1(C)C=C/C(=C2/C(=O)O[C@@H](CC(=O)O)C2=O)O1 | 0.37 (≈ 0.91 µM) | 0.63 (≈ 1.55 µM) | – | 0.44 (≈ 1.08 µM) | 20 (≈ 49.2 µM) | 0.63 (≈ 1.55 µM) | 6.31 (≈ 15.5 µM) | 0.63 (≈ 1.55 µM) | – | 10 (≈ 24.6 µM) | 0.39 (≈ 0.959 µM) | 1.25 (≈ 3.07 µM) | 15.3 (≈ 37.6 µM) | 2.85 (≈ 7.01 µM) | – | 10 (≈ 24.6 µM) | 10 (≈ 24.6 µM) | 10 (≈ 24.6 µM) | 10 (≈ 24.6 µM) |
